The source of these data is ChEMBL document CHEMBL6134796, “Development and Evaluation of Indole-Based Phospholipase D Inhibitors for Lung Cancer Immunotherapy” (J Med Chem, 2025).

Assay [1] has as its target Phospholipase D2 (Homo sapiens) (UniProt O14939). In words: Inhibition of PLD2 (unknown origin) overexpressed in human A549 cells. The class given is cell-based. The method in brief:
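A549 cells transfected with wild-type PLD1, PLD1 mutants (L425A, F614A, F789A) or PLD2, then compound-treated. PLD activity measured as [3H]phosphatidylbutanol formed in the presence of 1-butanol after [3H]myristic acid labeling, expressed as % of total lipid cpm. At least three independent experiments.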

The subject of assay [2] is A549. The assay is described as follows: Cytotoxicity against human A549 cells assessed as inhibition of cell growth incubated for 48 hrs by WST-1 assay. It is filed as functional, cell-based. As to conditions: A549, 48 h.
Assay [3] deals with A549. In words: Inhibition of cell proliferation in human A549 cells assessed as reduction in Ki-67 expression. The class given is functional, cell-based. In short, it runs like this: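 A549 cells immunostained for Ki67 with fluorescent secondary antibody; nuclei counterstained with 1 μM Hoechst 33342; confocal imaging; at least three independent experiments, mean ± SEM.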

Assay [4] has as its system A549. The assay is described as follows: Downregulation of CD47 expression in human A549 cells by flow cytometry analysis. It is filed as functional, cell-based. The method in brief: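 A549 cells treated with compound. Surface "don't eat-me" and "eat-me" markers measured by flow cytometry.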
On the technique in general: Flow cytometry measures light scatter and fluorescence of single cells or particles in a stream.

The subject of assay [5] is Lewis lung carcinoma cell line. In words: Antitumor activity against mouse Lewis lung carcinoma cell line allografted in male C57BL/6 mouse model assessed as recovery of spleen size at 10 mg/kg, po measured every other day for 3 weeks. It is filed as functional, organism-based. In short, it runs like this: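 Syngeneic model: 6-week-old male C57BL/6 mice given 3 × 10^5 LLC cells in 50 μL PBS subcutaneously in the flank. At day 7, mice were randomized to vehicle PO daily or 10 mg/kg PO every other day for 3 weeks. Caliper volume was taken every 2 days as ([…])/2, with tumor weight at end. Spleen size and weight were recorded. Ki67 and cleaved caspase-3 were scored by IHC (DAB, hematoxylin).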

The next assay relates to Mus musculus. The assay is described as follows: In vivo inhibition of KRAS activation in male C57BL/6 mouse allografted with mouse Lewis lung carcinoma cell line assessed as decrease in RAS level at 10 mg/kg, po. It is filed as functional, organism-based.
For assay [6], the target named is T1, Phospholipase D1 (Mus musculus) (UniProt Q9Z280).
T1 sequence (whole entry): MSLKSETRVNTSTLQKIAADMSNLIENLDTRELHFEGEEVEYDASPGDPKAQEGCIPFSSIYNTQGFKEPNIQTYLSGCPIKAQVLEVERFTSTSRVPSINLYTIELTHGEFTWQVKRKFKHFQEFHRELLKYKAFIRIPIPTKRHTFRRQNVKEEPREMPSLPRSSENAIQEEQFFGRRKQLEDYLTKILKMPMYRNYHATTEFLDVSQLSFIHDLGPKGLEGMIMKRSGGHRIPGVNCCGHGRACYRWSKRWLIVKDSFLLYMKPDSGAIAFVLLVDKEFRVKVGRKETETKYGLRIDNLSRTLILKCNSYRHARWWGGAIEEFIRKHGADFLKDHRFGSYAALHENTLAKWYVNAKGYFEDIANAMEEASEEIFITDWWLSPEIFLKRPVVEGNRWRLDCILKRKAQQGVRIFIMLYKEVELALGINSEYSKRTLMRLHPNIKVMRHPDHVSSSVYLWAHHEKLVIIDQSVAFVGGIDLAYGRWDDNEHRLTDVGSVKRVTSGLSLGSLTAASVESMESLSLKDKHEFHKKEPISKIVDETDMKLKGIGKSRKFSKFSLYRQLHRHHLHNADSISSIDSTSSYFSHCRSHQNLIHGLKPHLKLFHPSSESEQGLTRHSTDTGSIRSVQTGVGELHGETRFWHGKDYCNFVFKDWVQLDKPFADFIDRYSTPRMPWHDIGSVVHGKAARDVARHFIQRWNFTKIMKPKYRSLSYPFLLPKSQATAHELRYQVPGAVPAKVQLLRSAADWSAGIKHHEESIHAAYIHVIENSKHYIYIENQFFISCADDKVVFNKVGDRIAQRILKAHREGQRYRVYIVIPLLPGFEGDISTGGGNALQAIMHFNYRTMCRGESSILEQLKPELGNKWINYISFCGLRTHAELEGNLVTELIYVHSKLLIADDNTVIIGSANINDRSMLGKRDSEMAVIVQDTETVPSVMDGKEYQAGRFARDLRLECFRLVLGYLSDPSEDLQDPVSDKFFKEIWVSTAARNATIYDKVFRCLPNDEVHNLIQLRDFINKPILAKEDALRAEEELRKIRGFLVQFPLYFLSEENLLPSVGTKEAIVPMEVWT
The assay is described as follows: In vivo inhibition of PLD1 in male C57BL/6 mouse allografted with mouse Lewis lung carcinoma cell line assessed as increase in CD8+T cell population at 10 mg/kg, po by immunofluorescence analysis. The class given is functional, organism-based. The method in brief:
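Same LLC syngeneic C57BL/6 model, 10 mg/kg PO every other day for 3 weeks. Tumor tissues were stained by immunofluorescence for CD80+ and CD163+ cells, CD8+ T cells, and CD4+/IL-17+ and Treg populations. Nuclei were counterstained with 1 μM Hoechst 33342 and imaged by confocal microscopy.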

The subject of a further assay is HCT-116. The assay is described as follows: Residual PLD activity in human HCT-116 cells at 10 uM measured after 1 hr by amplex red phospholipase D assay as % of control.

Calls of active or inactive are those of the source. The rule behind the calls is not given here.

Sequence of Phospholipase D2 (Homo sapiens) (O14939 whole entry): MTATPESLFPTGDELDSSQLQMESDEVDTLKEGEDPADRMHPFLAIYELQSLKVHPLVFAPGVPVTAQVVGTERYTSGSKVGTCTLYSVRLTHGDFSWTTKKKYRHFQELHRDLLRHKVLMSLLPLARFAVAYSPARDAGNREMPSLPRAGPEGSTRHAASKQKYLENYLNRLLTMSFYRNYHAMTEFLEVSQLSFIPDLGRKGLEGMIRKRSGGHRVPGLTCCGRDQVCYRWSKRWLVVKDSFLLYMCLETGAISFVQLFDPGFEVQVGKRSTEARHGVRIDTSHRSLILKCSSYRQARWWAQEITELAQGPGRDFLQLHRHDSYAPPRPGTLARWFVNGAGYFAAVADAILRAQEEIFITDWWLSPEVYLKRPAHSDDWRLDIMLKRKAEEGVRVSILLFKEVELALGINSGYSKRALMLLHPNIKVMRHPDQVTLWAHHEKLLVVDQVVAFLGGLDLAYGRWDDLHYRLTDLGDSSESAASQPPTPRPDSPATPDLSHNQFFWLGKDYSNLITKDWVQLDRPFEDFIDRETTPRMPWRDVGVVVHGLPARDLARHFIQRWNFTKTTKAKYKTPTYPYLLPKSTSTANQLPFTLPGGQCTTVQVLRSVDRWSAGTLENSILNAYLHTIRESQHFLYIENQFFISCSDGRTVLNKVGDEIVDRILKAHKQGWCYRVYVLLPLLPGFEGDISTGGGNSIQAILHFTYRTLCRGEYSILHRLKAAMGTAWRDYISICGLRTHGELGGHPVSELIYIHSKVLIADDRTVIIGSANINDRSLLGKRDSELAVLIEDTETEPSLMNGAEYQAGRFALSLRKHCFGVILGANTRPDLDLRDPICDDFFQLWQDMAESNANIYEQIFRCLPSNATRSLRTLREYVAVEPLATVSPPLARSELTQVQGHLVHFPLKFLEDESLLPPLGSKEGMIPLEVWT

Usually IC50 stands for the concentration that gives 50% inhibition. Take `O=C(CCc1c[nH]c2ccccc12)Nc1cc(C(F)(F)F)cc(C(F)(F)F)c1`: the inhibition entry in assay [1] is “inactive”. In the assay on A549 [2], the IC50 came to 18 µM. The inhibition entry (with A549 [3]; in the assay on Mus musculus; in assay [6]) was “Active” throughout. Also, the result (in the assay on A549 [4]; in assay [5]) was Active. Further, the level, % of control with HCT-116 came to 26.6%.
